Test results: ChEMBL document CHEMBL5042480, “3CL Protease Inhibitors with an Electrophilic Arylketone Moiety as Anti-SARS-CoV-2 Agents” (J Med Chem, 2022)
The source made the active and inactive calls. The rule behind the calls is not given here.

Assays:
SARS-CoV-2 = test: Antiviral activity against SARS coronavirus 2 infected in African green monkey Vero cells assessed as blockade of viral proliferation at 25 uM incubated for 48 hrs by cytopathic effect assay; type: functional, organism-based; conditions: Severe acute respiratory syndrome coronavirus 2
[1] = Inhibition of recombinant C-terminal His-tagged SARS coronavirus 2 3CL protease using Boc-Abu-Tle-Leu-Gln-AMC as substrate incubated for 5 mins by Cheng-Prusoff equation analysis; set-up: species or system Severe acute respiratory syndrome coronavirus 2
How it was run: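 His-tagged 3CLpro (8 ng/μL final) was assayed in 50 mM MOPS pH 7.2 with 10 mM NaCl, 1 mM EDTA and 0.01% Triton X-100. Substrate was 50 μM final (about Km) and DMSO 4% final. Inhibitor and substrate were preincubated 5 min at 37 °C, then enzyme was added and fluorescence (ex 360/em 460 nm) read for 10 min. At least 11 concentrations were tested; IC50 came from nonlinear regression and Ki from Cheng–Prusoff. n = 3.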

[2] = Competitive inhibition of recombinant C-terminal His-tagged SARS coronavirus 2 3CL protease using Boc-Abu-Tle-Leu-Gln-AMC as substrate incubated for 5 mins by plate reader analysis; set-up: species or system Severe acute respiratory syndrome coronavirus 2
How it was run: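 Competitive-inhibition kinetics: fluorogenic substrate at 15, 30, 45, 60 and 75 μM was combined with inhibitor at 0, 10, 20, 30, 40 and 50 nM, and product formation was monitored for 10 min. Data were analysed by Lineweaver–Burk plot and global fit to a competitive model. Three independent experiments were run.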

[3] = Inhibition of recombinant C-terminal His-tagged SARS coronavirus 1 3CL protease using Boc-Abu-Tle-Leu-Gln-AMC as substrate incubated for 5 mins by Cheng-Prusoff equation analysis; set-up: species or system Severe acute respiratory syndrome-related coronavirus

Structure (SMILES) | Activity (SARS-CoV-2) | Ki [1] [nM] | Ki [2] [nM] | Ki [3] [nM]
CC(C)C[C@H](NC(=O)c1nc2ccccc2[nH]1)C(=O)N[C@@H](C[C@@H]1CCNC1=O)C(=O)c1nc2ccccc2s1 | Active | 32.1 | – | –
CC(C)C[C@H](NC(=O)[C@@H](NC(=O)OCc1ccccc1)C(C)C)C(=O)N[C@@H](C[C@@H]1CCNC1=O)C(=O)c1nc2ccccc2s1 | Active | 14.5 | 19.8 | 4.1
